This is an account of results in ChEMBL document CHEMBL3352730, “Synthesis and effects on cell viability of flavonols and 3-methyl ether derivatives on human leukemia cells” (Eur J Med Chem, 2014).

The source made the active and inactive calls. The rule behind the calls is not given here.

The test system of experiment [1] is HL-60. In words: Induction of cell cycle arrest in human HL60 cells assessed as accumulation at G2/M phase at 3 uM after 24 hrs by propidium iodide staining based flow cytometry (reference value: 22.5 +/- 0.9%). The format is functional. (In flow cytometry, cells or beads pass a laser one at a time.)
The test system of experiment [2] is U-937. The experiment can be described thus: Induction of cell cycle arrest in human U937 cells assessed as accumulation at subG1 phase at 10 uM after 48 hrs by propidium iodide staining based flow cytometry (reference value: 6.7 +/- 0.3%). Type of experiment: functional.
In experiment [3] the test system is HL-60. The experiment can be described thus: Induction of cell cycle arrest in human HL60 cells assessed as accumulation at S phase at 1 uM after 48 hrs by propidium iodide staining based flow cytometry (reference value: 15.3 +/- 0.1%). The format is functional.
Experiment [4] relates to U-937. The experiment can be described thus: Induction of cell cycle arrest in human U937 cells assessed as accumulation at S phase at 1 uM after 48 hrs by propidium iodide staining based flow cytometry (reference value: 18.9 +/- 0.2%). The format is functional.
Experiment [5] concerns HL-60. The experiment can be described thus: Reduction in Bid expression in human HL60 cells by Western blotting method. Type of experiment: functional, cell-based. An outline of the steps: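 Cells (HL-60, Molt-3 or U937) were incubated with increasing concentrations of compound and harvested at 24 h. Cell lysates were then immunoblotted for Bid and other Bcl-2 family members.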
(In general: A western blot detects proteins with antibodies after separation by electrophoresis.)

For the compound `O=c1c(O)c(-c2ccc(Br)cc2)oc2ccccc12`, the Activity is 21.8% in the experiment with HL-60 [1], 45.7% in the experiment on U-937 [2], 15.5% with HL-60 [3] and 19.6% with U-937 [4]. Besides, the outcome with HL-60 [5] was Active.
